Laboratory results taken from PMC3107912 (Bioorganic & medicinal chemistry letters, 2011).

How the values were obtained:
Assay type in all cases: cell-based
[1] = molecular target: T1, S1P4 receptor (Homo sapiens, UniProt O95977); assay: S1P4 functional antagonist assay; settings: for fold less potent than the hit (1) at S1P4: versus hit compound 1
T1 sequence (O95977 1-384): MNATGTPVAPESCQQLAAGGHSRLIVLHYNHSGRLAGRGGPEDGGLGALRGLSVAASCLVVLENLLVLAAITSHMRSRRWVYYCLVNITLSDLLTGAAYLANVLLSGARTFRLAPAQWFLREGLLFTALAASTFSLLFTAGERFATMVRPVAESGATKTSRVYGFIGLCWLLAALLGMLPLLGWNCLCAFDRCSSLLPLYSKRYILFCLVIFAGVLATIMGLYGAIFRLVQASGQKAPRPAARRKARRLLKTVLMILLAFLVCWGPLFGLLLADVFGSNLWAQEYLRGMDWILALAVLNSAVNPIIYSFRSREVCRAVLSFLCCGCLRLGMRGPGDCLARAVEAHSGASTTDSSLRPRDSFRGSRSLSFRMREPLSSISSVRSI
In short: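 U2OS cells co-express a beta-arrestin/TEV protease fusion protein and a beta-lactamase reporter gene under the control of a UAS response element. Beta-lactamase expression is read as FRET from a cleavable, fluorogenic, cell-permeable beta-lactamase substrate. The test compound's antagonism of the S1P4 receptor is reported as an IC50.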

[2] = molecular target: S1P3 (Homo sapiens, UniProt Q99500); assay: S1P selectivity counter screen, functional assay at S1P3
[3] = molecular target: S1P2 (Homo sapiens, UniProt O95136); assay: S1P selectivity counter screen, functional assay at S1P2
[4] = molecular target: S1P1 (Homo sapiens, UniProt P21453); assay: S1P selectivity counter screen, functional assay at S1P1
Chain of S1P1 (P21453 whole entry, species assumed): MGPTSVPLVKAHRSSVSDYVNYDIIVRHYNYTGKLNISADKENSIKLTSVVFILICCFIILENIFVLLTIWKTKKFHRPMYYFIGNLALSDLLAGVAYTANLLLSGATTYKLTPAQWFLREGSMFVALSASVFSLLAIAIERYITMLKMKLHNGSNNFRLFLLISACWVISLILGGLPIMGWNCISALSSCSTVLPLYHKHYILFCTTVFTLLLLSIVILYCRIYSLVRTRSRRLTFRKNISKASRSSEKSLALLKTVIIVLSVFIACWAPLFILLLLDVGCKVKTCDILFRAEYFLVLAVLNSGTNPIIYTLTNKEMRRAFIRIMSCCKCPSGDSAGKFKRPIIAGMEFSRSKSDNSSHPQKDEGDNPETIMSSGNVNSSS

Chain of S1P2 (O95136 whole entry, species assumed): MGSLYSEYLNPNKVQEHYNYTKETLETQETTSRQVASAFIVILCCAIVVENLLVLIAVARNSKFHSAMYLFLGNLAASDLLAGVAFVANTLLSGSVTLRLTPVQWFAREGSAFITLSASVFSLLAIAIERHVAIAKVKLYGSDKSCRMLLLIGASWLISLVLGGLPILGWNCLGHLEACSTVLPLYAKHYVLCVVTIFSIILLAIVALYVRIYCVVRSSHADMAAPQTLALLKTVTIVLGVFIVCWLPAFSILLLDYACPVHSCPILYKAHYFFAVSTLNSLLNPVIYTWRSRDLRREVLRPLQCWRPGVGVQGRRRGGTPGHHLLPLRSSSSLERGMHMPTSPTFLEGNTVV
Chain of S1P3 (Q99500 whole entry, species assumed): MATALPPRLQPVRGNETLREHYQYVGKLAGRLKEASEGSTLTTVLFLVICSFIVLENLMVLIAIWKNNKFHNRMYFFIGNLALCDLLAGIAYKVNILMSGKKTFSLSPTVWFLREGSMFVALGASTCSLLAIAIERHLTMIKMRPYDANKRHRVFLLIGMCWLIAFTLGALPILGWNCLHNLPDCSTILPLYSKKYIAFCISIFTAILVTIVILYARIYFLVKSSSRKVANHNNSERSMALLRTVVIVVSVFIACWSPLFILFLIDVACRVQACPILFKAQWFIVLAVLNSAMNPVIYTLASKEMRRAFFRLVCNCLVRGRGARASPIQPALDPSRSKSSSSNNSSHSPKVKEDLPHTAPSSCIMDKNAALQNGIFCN

SMILES: Cc1cscc1-c1ccc(C(=O)Nc2c(C)cccc2C)o1 [9l]
- fold more potent than 9k at S1P4 ([1]; versus 9k): 1.5 fold

SMILES: Cc1cc(CO)cc(C)c1NC(=O)c1ccc(-c2cc(Cl)ccc2Cl)o1 [4t]
- IC50 [1]: 0.036 µM

SMILES: Cc1cccc(C)c1NC(=O)c1ccc(-c2ccc(Cl)cc2Cl)o1 [9a]
- fold less potent than mono-chlorinated 9c at S1P4 ([1]; versus 9c): 7 fold
- fold less potent than the hit (1) at S1P4 [1]: 25 fold

SMILES: Cc1cccc(C)c1N(C)C(=O)c1ccc(-c2ccccc2Cl)o1 [9c]
- fold less potent than the hit (1) at S1P4 [1]: 3 fold

SMILES: O=C(c1ccc(-c2cc(Cl)ccc2Cl)o1)N1CCc2ccccc21 [4j]
- S1P4 activity in words [1]: suppressed completely the activity

SMILES: Cc1cccc(C)c1NC(=O)c1ccc(-c2cc(Cl)ccc2Cl)o1 [compound 1, 5-(2,5-dichlorophenyl)-N-(2,6-dimethylphenyl)furan-2-carboxamide]
- IC50 [2]: > 25 µM
- IC50 [3]: > 25 µM
- IC50 [4]: > 25 µM

SMILES: Cc1cccc(C)c1NC(=O)c1ccc(-c2cccc(Cl)c2)o1 [9b]
- fold less potent than the hit (1) at S1P4 [1]: 6 fold

SMILES: Cc1cc(C)c(N(C)C(=O)c2ccc(-c3cc(Cl)ccc3Cl)o2)c(C)c1 [4r]
- fold less potent than the homolog 4q at S1P4 ([1]; versus 4q): approximately 128 fold

SMILES: Cc1cccc(C)c1NC(=O)c1ccc(-c2c(C)cccc2C)o1 [9j]
- S1P4 activity in words [1]: inactive
